# Columns and labels:
# [1] = molecular target: T1, CDK2/Cyclin A2 (Homo sapiens, UniProt P24941); test: Inhibition of human CDK2/Cyclin A2 using PKTPKKAKKL as substrate by PK/LDH spectrophotometric analysis; format: protein-complex assay
# [2] = test system: U-266; test: Cytotoxicity against human U266 cells after 72 hrs by resazurin/resorufin-based fluorescence assay; format: functional, cell-based; settings: U-266, 72 h
# [3] = Cytotoxicity against human MDA-MB-436 cells after 72 hrs by resazurin/resorufin-based fluorescence assay; format: functional, cell-based; settings: MDA-MB-436, 72 h
# [4] = test system: MDA-MB-468; test: Cytotoxicity against human MDA-MB-468 cells after 72 hrs by MTT assay; format: functional, cell-based; settings: MDA-MB-468, 72 h
# Summary of the method: (§1)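 Cells kept in RPMI or DMEM with 10% FBS at 37 °C, 5% CO₂ and allowed to attach overnight; 72 h with increasing inhibitor concentrations; then 1 mg/mL MTT for 3 h, DMSO solubilisation, OD read at 540 nm. Testis lines had culture conditions adapted to them. Dose-response in triplicate, 9 concentrations between 0.02 and 100 μM, averaged.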
# [5] = Cytotoxicity against human RPMI18226 cells after 72 hrs by resazurin/resorufin-based fluorescence assay; format: functional, cell-based; settings: RPMI18226, 72 h
# [6] = test system: SK-BR-3; test: Cytotoxicity against human SK-BR-3 cells after 72 hrs by resazurin/resorufin-based fluorescence assay; format: functional, cell-based; settings: SK-BR-3, 72 h
# Summary of the method: (§2)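 CellTiter-Blue viability: 1200 cells per well seeded, incubated overnight at 37 °C, 5% CO₂; drugs serially diluted 2:3 in medium, four replicate wells per concentration plus four diluent-only control wells; 72 h exposure; resazurin reduction to resorufin read by fluorescence (579 nm ex/584 nm em). IC50 is the average of three data sets, each using nine concentrations between 0.004 μM and 12.5 μM.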
# [7] = test system: BT-549; test: Cytotoxicity against human BT549 cells after 72 hrs by resazurin/resorufin-based fluorescence assay; format: functional, cell-based; settings: BT-549, 72 h; summary of the method: as §2
# [8] = test system: A673; test: Cytotoxicity against human A673 cells after 72 hrs by resazurin/resorufin-based fluorescence assay; format: functional, cell-based; settings: A673, 72 h
# [9] = test system: SK-ES1; test: Cytotoxicity against human SK-ES-1 cells after 72 hrs by resazurin/resorufin-based fluorescence assay; format: functional, cell-based; settings: SK-ES1, 72 h
# [10] = Cytotoxicity against human NCI-H929 cells after 72 hrs by resazurin/resorufin-based fluorescence assay; format: functional, cell-based; settings: NCI-H929, 72 h
# [11] = test system: T47D; test: Cytotoxicity against human T47D cells after 72 hrs by resazurin/resorufin-based fluorescence assay; format: functional, cell-based
# [12] = test system: HOS-TE85; test: Cytotoxicity against human MNNG-HOS cells after 72 hrs by resazurin/resorufin-based fluorescence assay; format: functional, cell-based; settings: HOS-TE85, 72 h
# [13] = test system: SW872; test: Cytotoxicity against human SW872 cells after 72 hrs by resazurin/resorufin-based fluorescence assay; format: functional, cell-based; settings: SW872, 72 h
# [14] = test system: MDA-MB-231; test: Cytotoxicity against human MDA-MB-231 cells after 72 hrs by resazurin/resorufin-based fluorescence assay; format: functional, cell-based; settings: MDA-MB-231, 72 h
# [15] = test system: MCF7; test: Cytotoxicity against human MCF7 cells after 72 hrs by resazurin/resorufin-based fluorescence assay; format: functional, cell-based; settings: MCF7, 72 h
# [16] = molecular target: T1, CDK2/Cyclin A2; test: Inhibition of human CDK2/Cyclin A2 using PKTPKKAKKL as substrate by fluorescence assay; format: protein-complex assay
# [17] = test system: SK-UT-1; test: Cytotoxicity against human SK-UT-1 cells after 72 hrs by resazurin/resorufin-based fluorescence assay; format: functional, cell-based; settings: SK-UT-1, 72 h
# [18] = Cytotoxicity against mouse GC-1 cells after 72 hrs by MTT assay; format: functional, cell-based; settings: GC-1, 72 h; summary of the method: as §1
# [19] = Cytotoxicity against mouse TM4 cells after 72 hrs by MTT assay; format: functional, cell-based; settings: TM4, 72 h; summary of the method: as §1
# [20] = Cytotoxicity against mouse GC-2 cells after 72 hrs by MTT assay; format: functional, cell-based; settings: GC-2, 72 h; summary of the method: as §1
structure (smiles),measurement,setting,value
C=CCNc1nc(N)c(C(=O)c2ccccc2)s1,IC50,[1],15 µM
C=CCNc1nc(N)c(C(=O)C(C)(C)C)s1,IC50,[1],> 100 µM
C=CCNc1nc(N)c(C(=O)c2ccc([N+](=O)[O-])cc2)s1,IC50,[1],41 µM
C=CCNc1nc(N)c(C(=O)c2ccncc2)s1,IC50,[1],49 µM
CN(C)/C=C/C(=O)c1sc(Nc2ccc(S(N)(=O)=O)cc2)nc1N,IC50,[1],> 100 µM
N#Cc1ccc(Nc2nc(N)c(C(=O)c3cccnc3)s2)cc1,IC50,[1],2.8 µM
CC(=O)c1sc(Nc2ccccc2)nc1N,IC50,[1],> 100 µM
CC(C)(C)Nc1nc(N)c(C(=O)c2ccccc2)s1,IC50,[1],> 100 µM
Nc1nc(Nc2ccccc2)sc1C(=O)c1cc(C(F)(F)F)cc(C(F)(F)F)c1,IC50,[1],> 100 µM
Nc1nc(Nc2ccc(S(N)(=O)=O)cc2)sc1C(=O)c1ccc2ccccc2c1,IC50,[2],7.9 µM
same,IC50,[3],5.3 µM
same,IC50,[1],82 µM
same,IC50,[4],5.5 µM
same,IC50,[5],> 10 µM
same,IC50,[6],6.1 µM
same,IC50,[7],> 10 µM
same,IC50,[8],3.7 µM
same,IC50,[9],4.8 µM
same,IC50,[10],4.3 µM
same,IC50,[11],4.5 µM
same,IC50,[12],9.7 µM
same,IC50,[13],> 10 µM
same,IC50,[14],> 10 µM
same,IC50,[15],5.9 µM
COc1ccc(C(=O)c2sc(Nc3ccc(S(N)(=O)=O)cc3)nc2N)cc1,IC50,[1],17 µM
Nc1nc(Nc2ccccc2)sc1C(=O)c1cccc(C(F)(F)F)c1,IC50,[1],> 100 µM
Nc1nc(Nc2ccc(C(F)(F)F)cc2)sc1C(=O)c1ccccc1,IC50,[1],> 100 µM
Nc1nc(Nc2ccc(S(N)(=O)=O)cc2)sc1C(=O)c1cccc(Cl)c1,IC50,[1],15 µM
Cc1ccccc1C(=O)c1sc(Nc2ccc(S(N)(=O)=O)cc2)nc1N,IC50,[1],4.8 µM
C=CCNc1nc(N)c(C(=O)c2cccnc2)s1,IC50,[1],3.1 µM
C=CCNc1nc(N)c(C(=O)c2ccccn2)s1,IC50,[1],33 µM
Nc1cccc(C(=O)c2sc(Nc3ccc(S(N)(=O)=O)cc3)nc2N)c1,IC50,[2],5.5 µM
same,IC50,[3],> 10 µM
same,IC50,[5],> 10 µM
same,IC50,[6],4.1 µM
same,IC50,[7],> 10 µM
same,IC50,[8],8.8 µM
same,IC50,[9],9.8 µM
same,IC50,[10],6.8 µM
same,IC50,[11],5.8 µM
same,IC50,[16],0.07 µM
same,IC50,[12],> 10 µM
same,IC50,[13],> 10 µM
same,IC50,[17],> 10 µM
same,IC50,[14],> 10 µM
same,IC50,[15],> 10 µM
Nc1nc(Nc2ccccc2)sc1C(=O)c1cccc([N+](=O)[O-])c1,IC50,[1],2.2 µM
C=CCNc1nc(N)c(C(=O)c2ccc3ccccc3c2)s1,IC50,[1],5 µM
Nc1nc(Nc2ccccc2)sc1C(=O)c1cccnc1,IC50,[18],5.9 µM
same,IC50,[19],5.5 µM
same,IC50,[20],9.5 µM
same,IC50,[16],0.65 µM
Nc1nc(NC2CCCCC2)sc1C(=O)c1ccccc1,IC50,[1],1.3 µM
same,IC50,[18],9.2 µM
same,IC50,[19],9.3 µM
same,IC50,[20],8.2 µM
C=CCNc1nc(N)c(C(=O)Nc2cc(C)no2)s1,IC50,[1],> 100 µM
Nc1nc(Nc2cccc(F)c2)sc1C(=O)c1ccccc1,IC50,[1],5.7 µM
COC(=O)c1ccccc1C(=O)c1sc(Nc2ccc(S(N)(=O)=O)cc2)nc1N,IC50,[1],32 µM
Nc1nc(Nc2ccc(S(N)(=O)=O)cc2)sc1C(=O)c1cccc([N+](=O)[O-])c1,IC50,[18],22 µM
same,IC50,[19],4 µM
same,IC50,[20],20 µM
same,IC50,[16],0.07 µM
CC(C)Nc1nc(N)c(C(=O)c2ccccc2)s1,IC50,[1],2 µM
CC(C)Nc1nc(N)c(C(=O)c2cccnc2)s1,IC50,[16],0.52 µM
C=CCNc1nc(N)c(C(=O)c2ccc(F)cc2)s1,IC50,[1],> 100 µM
Nc1nc(Nc2ccccc2)sc1C(=O)c1ccc2ccccc2c1,IC50,[1],> 100 µM
Nc1nc(Nc2ccccc2)sc1C(=O)c1ccc(F)cc1,IC50,[1],1.4 µM
same,IC50,[18],16 µM
same,IC50,[19],14 µM
same,IC50,[20],17 µM
Nc1nc(Nc2ccccc2)sc1C(=O)c1cccc(Cl)c1,IC50,[1],99 µM
